Measured values as given in publication PMC7114172 (ACS Omega, 2020).
Bridge positions count the residues as written; N and C are the ends. Square brackets hold non-standard residues; d marks the D form. Ends that are not written are not given here. Peptide text beside a SMILES is read from it. * marks the point of attachment. Myristoyl = CCCCCCCCCCCCCC(=O)*; Phe(ol) = N[C@H](CO)Cc1ccccc1; Aib = CC(C)(N)C(=O)O; NHCH2CH2OH = OCCN*; For = O=C*

Columns and labels:
[1] = tested on: LPS E. coli K-235; assay: LPS binding, dansyl cadaverine; parameters: species or system Escherichia coli; conditions: LPS E. coli K-235 280 μg/mL, DC 12 μM, 10 mM phosphate buffer pH 7.4, 25 °C
Summary of the method: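 Test peptide was added in small successive aliquots to a preformed DC:LPS complex. […] Excitation was at 340 nm and emission scanned 420–600 nm (slits 2.5/5 nm). Probe occupancy was calculated as (F−F0)/(Fmax−F0), where F0 is DC alone, Fmax is DC at maximum LPS, and F is DC–LPS at each peptide concentration. A positive-control peptide was run first.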

[2] = tested on: E. coli K-12 strain MG1655 (CGSC-7740); conditions: concentration at which no viable colonies are formed; 10 mM phosphate buffer pH 7.4; cited from earlier work
[3] = tested on: S. aureus (ATCC 8530); conditions: concentration at which no viable colonies are formed; 10 mM phosphate buffer pH 7.4; cited from earlier work

| Compound | Relative binding affinity to LPS (DC displacement) [1] | MBC, E. coli [2] | MBC, S. aureus [3] |
| --- | --- | --- | --- |
| ACPIFTKIQGTYRGKAKCK (disulfide 2-18 (inferred)) [Phd1] | more affinity as compared to Phd2-3 and MPhd2-3 | 19 µM | 20 µM |
| Myristoyl-SCLPKEEQIGKSTRGRKCRRKK (disulfide 2-18 (inferred)) [MPhd3] |  | 4 µM | 4 µM |
| cyclized isooctanoyl BTBB(BF^dLBBT) (lariat or depsi) [polymyxin B] | strong binding compared to HBD2-3 as well as LL37 and melittin |  |  |
| Myristoyl-ACPIFTKIQGTYRGKAKCK (disulfide 2-18 (inferred)) [MPhd1] | more affinity as compared to Phd2-3 and MPhd2-3 | 5 µM | 5 µM |
| CC(C)C[C@@H](NC(=O)[C@H](C)NC(=O)CNC(=O)[C@@H](NC=O)C(C)C)C(=O)N[C@@H](C)C(=O)N[C@@H](C(=O)N[C@H](C(=O)N[C@@H](C(=O)N[C@@H](Cc1c[nH]c2ccccc12)C(=O)N[C@H](CC(C)C)C(=O)N[C@@H](Cc1c[nH]c2ccccc12)C(=O)N[C@H](CC(C)C)C(=O)N[C@@H](Cc1c[nH]c2ccccc12)C(=O)N[C@H](CC(C)C)C(=O)N[C@@H](Cc1c[nH]c2ccccc12)C(=O)NCCO)C(C)C)C(C)C)C(C)C [gramicidin A] (For-VGA[dL]A[dV]V[dV]W[dL]W[dL]W[dL]W-NHCH2CH2OH; N-terminus and C-terminus assumed) | weak affinity as compared to polymyxin B |  |  |
| Myristoyl-FCPRRYKQIGTGLPGTKCK (disulfide 2-18 (inferred)) [MPhd2] |  | 6 µM | 5 µM |
| CC(=O)NC(C)(C)C(=O)N1CCC[C@H]1C(=O)NC(C)(C)C(=O)N[C@@H](C)C(=O)NC(C)(C)C(=O)N[C@@H](C)C(=O)N[C@@H](CCC(N)=O)C(=O)NC(C)(C)C(=O)N[C@H](C(=O)NC(C)(C)C(=O)NCC(=O)N[C@@H](CC(C)C)C(=O)NC(C)(C)C(=O)N1CCC[C@H]1C(=O)N[C@H](C(=O)NC(C)(C)C(=O)NC(C)(C)C(=O)N[C@@H](CCC(=O)O)C(=O)N[C@@H](CCC(N)=O)C(=O)N[C@H](CO)Cc1ccccc1)C(C)C)C(C)C [alamethicin] (Ac-[Aib]P[Aib]A[Aib]AQ[Aib]V[Aib]GL[Aib]PV[Aib][Aib]EQ[Phe(ol)]; N-terminus assumed) | weak affinity as compared to polymyxin B |  |  |
